Molecules are shown by their SMILES. pIC50: −log10 of the molar value. Values after ≈ are worked out from the molar mass of the structure shown. Active and inactive are the calls of the source. No cut-off for these calls is given here.

Chain of GIM-1 protein (Q704V1 whole entry): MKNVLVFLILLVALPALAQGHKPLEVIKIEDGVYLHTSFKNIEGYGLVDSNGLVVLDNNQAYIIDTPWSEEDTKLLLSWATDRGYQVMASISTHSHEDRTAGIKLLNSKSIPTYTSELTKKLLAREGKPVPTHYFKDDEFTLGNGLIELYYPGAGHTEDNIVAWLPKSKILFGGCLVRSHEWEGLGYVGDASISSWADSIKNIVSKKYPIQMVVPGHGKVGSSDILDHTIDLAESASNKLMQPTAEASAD

The target of the first test is Beta-lactamase VIM-2 (Pseudomonas aeruginosa, UniProt Q9K2N0). Put plainly: Inhibition of beta lactamase VIM-2 in Pseudomonas aeruginosa 3015473 in presence of nitrocefin as reporter substrate measured after 5 mins by microplate spectrophotometry analysis. To be noted: read-out: IC50. The essentials:
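Purified VIM-2 at 1 nM in 50 mM HEPES pH 7.2 with 100 µM ZnCl2 and 400 µg/ml BSA, preincubated with inhibitor (sixteen concentrations, 0–250 µM) for 5 min at 25 °C. Then 100 µM nitrocefin was added and absorbance was followed at 482 nm. Points were run in triplicate, and IC50 was taken from initial velocities by log[inhibitor]–response fitting.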
In general, pIC50 refers to the negative decadic logarithm of the IC50, by convention in mol/L. Take `O=S(=O)(NCc1[nH]nnc1CNC12CC3CC(CC(C3)C1)C2)c1cc(Cl)ccc1Cl`: the negative-log IC50 (pIC50) was 6.92.

As for `O=S(=O)(NCc1[nH]nnc1CNC1CCCCC1)c1cc(Cl)ccc1Cl`, the pIC50 was 6.64.

Consider `Cc1ccc(S(=O)(=O)NCc2[nH]nnc2CNC23CC4CC(CC(C4)C2)C3)cc1`, for which the pIC50 was 5.64.

The next test has as its target GIM-1 protein (Pseudomonas aeruginosa, UniProt Q704V1). Put plainly: Inhibition of beta lactamase GIM-1 in Pseudomonas aeruginosa in presence of nitrocefin as reporter substrate measured after 5 mins by microplate spectrophotometry analysis.
Conditions: not given
The essentials: (§1)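 Purified recombinant enzyme (1 nM GIM-1 or NDM-1) in 50 mM HEPES pH 7.2, 100 µM ZnCl2, 400 µg/ml BSA, preincubated with inhibitor at 16 concentrations (0–250 µM) for 5 min at 25 °C. Reporter substrate added at 100 µM: nitrocefin for GIM-1 (A482), imipenem for NDM-1 (A300). Triplicates; IC50 from initial velocities by log[inhibitor]–response fit.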
Take `O=S(=O)(NCc1[nH]nnc1CNC12CC3CC(CC(C3)C1)C2)c1cc(Cl)ccc1Cl`: the IC50 entry is on record as “Nd(Insoluble)”.

Consider `O=S(=O)(NCc1[nH]nnc1CNC1CCCCC1)c1cc(Cl)ccc1Cl`, for which the IC50 result is recorded as “Not Active”.

The same test, now with this note: read-out: IC50.
On to `Cc1ccc(S(=O)(=O)NCc2[nH]nnc2CNC23CC4CC(CC(C4)C2)C3)cc1`, for which the negative logarithm of the IC50 (pIC50) was 4.08.

Target in the next test: not listed separately
In words: Inhibition of beta lactamase NDM1 in Klebsiella pneumoniae in presence of imipenem as reporter substrate measured after 5 mins by microplate spectrophotometry analysis. The following applies: read-out: IC50. The procedure, abridged: as §1
On to `O=S(=O)(NCc1[nH]nnc1CNC1CCCCC1)c1cc(Cl)ccc1Cl`, for which the pIC50 was 4.01.

The target of another test is Beta-lactamase VIM-2 (Pseudomonas aeruginosa) (UniProt Q9K2N0). Put plainly: Inhibition of Pseudomonas aeruginosa 3015473 beta lactamase VIM-2 transfected in negative Escherichia coli SNO3 cells assessed as substrate hydrolysis using nitrocefin as substrate at 250 uM incubated for 20 mins measured every 1 mins for 3 hrs by cell-based microplate spectrophotometry analysis relative to control.
Conditions: not given
The essentials:
(§2)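 E. coli SNO3 (β-lactamase-negative) carrying pET26b(+) with blaVIM-2, blaGIM-1 or blaNDM-1; overnight culture adjusted to OD600 1 in LB, inhibitor 250 µM final, IPTG 0.8 mM final, 37 °C 20 min with shaking to induce. Nitrocefin added (1.6 mM final, in 50 mM HEPES pH 7.2, 100 µM ZnCl2), A482 read each minute for 3 h; duplicates.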
One may read the inhibition as the drop in the measured response relative to a control, in per cent. As for `O=S(=O)(NCc1[nH]nnc1CNC12CC3CC(CC(C3)C1)C2)c1cc(Cl)ccc1Cl`, the inhibition result was “inactive”.

For `O=S(=O)(NCc1[nH]nnc1CNC1CCCCC1)c1cc(Cl)ccc1Cl`, the inhibition is 94%.

`Cc1ccc(S(=O)(=O)NCc2[nH]nnc2CNC23CC4CC(CC(C4)C2)C3)cc1`: the inhibition is 84%.

The target in the next test is GIM-1 protein (Pseudomonas aeruginosa) (UniProt Q704V1). In words: Inhibition of Pseudomonas aeruginosa beta lactamase GIM-1 transfected in negative Escherichia coli SNO3 cells assessed as substrate hydrolysis using nitrocefin as substrate at 250 uM incubated for 20 mins measured every 1 mins for 3 hrs by cell-based microplate spectrophotometry analysis relative to control.
Chain of GIM-1 protein (Pseudomonas aeruginosa) (Q704V1 as listed by the source): as the sequence (Q704V1 whole entry) above
Conditions: not given
The essentials: as §2
`O=S(=O)(NCc1[nH]nnc1CNC12CC3CC(CC(C3)C1)C2)c1cc(Cl)ccc1Cl`: the inhibition was 21%.

Regarding `O=S(=O)(NCc1[nH]nnc1CNC1CCCCC1)c1cc(Cl)ccc1Cl`, the inhibition came out at 7%.

Turning to `Cc1ccc(S(=O)(=O)NCc2[nH]nnc2CNC23CC4CC(CC(C4)C2)C3)cc1`, the inhibition entry was “inactive”.

In a further test the test system is Klebsiella pneumoniae. In words: Inhibition of Klebsiella pneumonia beta lactamase NDM1 transfected in negative Escherichia coli SNO3 cells assessed as substrate hydrolysis using nitrocefin as substrate at 250 uM incubated for 20 mins measured every 1 mins for 3 hrs by cell-based microplate spectrophotometry analysis relative to control.
Conditions: not given
The procedure, abridged: as §2
In the case of `O=S(=O)(NCc1[nH]nnc1CNC12CC3CC(CC(C3)C1)C2)c1cc(Cl)ccc1Cl`, the inhibition entry was “inactive”.

`O=S(=O)(NCc1[nH]nnc1CNC1CCCCC1)c1cc(Cl)ccc1Cl`: the inhibition result was “inactive”.

As to `Cc1ccc(S(=O)(=O)NCc2[nH]nnc2CNC23CC4CC(CC(C4)C2)C3)cc1`, the inhibition entry was “inactive”.

Another test has as its target Beta-lactamase VIM-2 (Pseudomonas aeruginosa) (UniProt Q9K2N0). Put plainly: Synergistic Inhibition of beta lactamase VIM-2 in Pseudomonas aeruginosa K34-7 assessed colony formation by visual inspection in presence of 50 microM 2,5-Dichloro-N-((4-((cyclohexylamino)methyl)-1H-1,2,3-triazol-5-yl)methyl)benzenesulfonamide incubated for 20 hrs by two-fold dilution method.
Conditions: not given
The procedure, abridged: (§3)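 Broth microdilution in Mueller Hinton broth against clinical isolates (P. aeruginosa VIM-2, K. pneumoniae NDM-1, E. coli VIM-29). Meropenem 2-fold series 256–0.0625 µg/mL, with inhibitor at 50 or 125 µM final; 5% DMSO control. Inoculum from 0.5 McFarland suspension in 0.85% NaCl diluted in MH broth, CFU checked on MH agar. 37 °C for 20 h; MIC read visually.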
As to `C[C@@H](O)[C@H]1C(=O)N2C(C(=O)O)=C(S[C@@H]3CN[C@H](C(=O)N(C)C)C3)[C@H](C)[C@H]12`, the MIC stood at 8 µg/mL.

A further test deals with Metallo-beta-lactamase type 2 (Klebsiella pneumoniae) (UniProt C7C422). In words: Synergistic Inhibition of beta lactamase NDM1 in Klebsiella pneumoniae K66-45 assessed colony formation by visual inspection in presence of 50 microM 2,5-Dichloro-N-((4-((cyclohexylamino)methyl)-1H-1,2,3-triazol-5-yl)methyl)benzenesulfonamide incubated for 20 hrs by two-fold dilution method.
Chain of Metallo-beta-lactamase type 2 (Klebsiella pneumoniae) (C7C422 whole entry): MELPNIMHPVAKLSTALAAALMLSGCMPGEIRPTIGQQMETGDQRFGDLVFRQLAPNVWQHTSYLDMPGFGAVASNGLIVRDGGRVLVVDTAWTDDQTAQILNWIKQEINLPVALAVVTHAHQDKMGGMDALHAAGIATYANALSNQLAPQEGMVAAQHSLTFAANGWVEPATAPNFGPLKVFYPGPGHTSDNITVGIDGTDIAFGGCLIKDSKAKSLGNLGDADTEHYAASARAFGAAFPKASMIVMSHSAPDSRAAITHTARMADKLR
Conditions: not given
The procedure, abridged: as §3
For `C[C@@H](O)[C@H]1C(=O)N2C(C(=O)O)=C(S[C@@H]3CN[C@H](C(=O)N(C)C)C3)[C@H](C)[C@H]12`, the MIC was determined as 32 µg/mL.

Another test has as its system Escherichia coli. In words: Synergistic Inhibition of beta lactamase VIM-29 in Escherichia coli 50639799 assessed colony formation by visual inspection in presence of 50 microM 2,5-Dichloro-N-((4-((cyclohexylamino)methyl)-1H-1,2,3-triazol-5-yl)methyl)benzenesulfonamide incubated for 20 hrs by two-fold dilution method.
Conditions: not given
The essentials:
as §3
For `C[C@@H](O)[C@H]1C(=O)N2C(C(=O)O)=C(S[C@@H]3CN[C@H](C(=O)N(C)C)C3)[C@H](C)[C@H]12`, the MIC worked out at 16 µg/mL.

A further test deals with Beta-lactamase VIM-2 (Pseudomonas aeruginosa) (UniProt Q9K2N0). In words: Inhibition of beta lactamase VIM-2 in Pseudomonas aeruginosa K34-7 assessed colony formation by visual inspection incubated for 20 hrs by two-fold dilution method.
Conditions: not given
The essentials: as §3
Turning to `C[C@@H](O)[C@H]1C(=O)N2C(C(=O)O)=C(S[C@@H]3CN[C@H](C(=O)N(C)C)C3)[C@H](C)[C@H]12`, the MIC was 64 µg/mL (≈ 167 µM).

The target in the next test is Metallo-beta-lactamase type 2 (Klebsiella pneumoniae) (UniProt C7C422). In words: Inhibition of beta lactamase NDM1 in Klebsiella pneumoniae K66-45 assessed colony formation by visual inspection incubated for 20 hrs by two-fold dilution method.
Conditions: not given
The essentials:
as §3
Regarding `C[C@@H](O)[C@H]1C(=O)N2C(C(=O)O)=C(S[C@@H]3CN[C@H](C(=O)N(C)C)C3)[C@H](C)[C@H]12`, the MIC amounted to 32 µg/mL (≈ 83.4 µM).

Another test deals with Escherichia coli. Put plainly: Inhibition of beta lactamase VIM-29 in Escherichia coli 50639799 assessed colony formation by visual inspection incubated for 20 hrs by two-fold dilution method.
Conditions: not given
The procedure, abridged:
as §3
In the case of `C[C@@H](O)[C@H]1C(=O)N2C(C(=O)O)=C(S[C@@H]3CN[C@H](C(=O)N(C)C)C3)[C@H](C)[C@H]12`, the MIC is 16 µg/mL (≈ 41.7 µM).

For the next test, the target named is Beta-lactamase VIM-2 (Pseudomonas aeruginosa) (UniProt Q9K2N0). In words: Synergistic Inhibition of beta lactamase VIM-2 in Pseudomonas aeruginosa K34-7 assessed colony formation by visual inspection in presence of 50 microM (5-((4-iodophenylsulfonamido)methyl)-1H-1,2,3-triazol-4-yl)methyl acetate incubated for 20 hrs by two-fold dilution method.
Conditions: not given
The essentials:
as §3
As to `C[C@@H](O)[C@H]1C(=O)N2C(C(=O)O)=C(S[C@@H]3CN[C@H](C(=O)N(C)C)C3)[C@H](C)[C@H]12`, the MIC came to 1 µg/mL.

The next test deals with Metallo-beta-lactamase type 2 (Klebsiella pneumoniae) (UniProt C7C422). In words: Synergistic Inhibition of beta lactamase NDM1 in Klebsiella pneumoniae K66-45 assessed colony formation by visual inspection in presence of 125 microM N-((4-((cyclohexylamino)methyl)-1H-1,2,3-triazol-5-yl)methyl)-4-iodobenzenesulfonamide incubated for 20 hrs by two-fold dilution method.
Conditions: not given
The essentials: as §3
On to `C[C@@H](O)[C@H]1C(=O)N2C(C(=O)O)=C(S[C@@H]3CN[C@H](C(=O)N(C)C)C3)[C@H](C)[C@H]12`, for which the MIC came to 64 µg/mL.

Another test addresses Beta-lactamase VIM-2 (Pseudomonas aeruginosa) (UniProt Q9K2N0). Put plainly: Synergistic Inhibition of beta lactamase VIM-2 in Pseudomonas aeruginosa K34-7 assessed colony formation by visual inspection in presence of 125 microM N-((4-((cyclohexylamino)methyl)-1H-1,2,3-triazol-5-yl)methyl)-4-iodobenzenesulfonamide incubated for 20 hrs by two-fold dilution method.
Conditions: not given
The procedure, abridged:
as §3
On to `C[C@@H](O)[C@H]1C(=O)N2C(C(=O)O)=C(S[C@@H]3CN[C@H](C(=O)N(C)C)C3)[C@H](C)[C@H]12`, for which the MIC is 8 µg/mL.

For another test, the target named is Metallo-beta-lactamase type 2 (Klebsiella pneumoniae) (UniProt C7C422). Put plainly: Synergistic Inhibition of beta lactamase NDM1 in Klebsiella pneumoniae K66-45 assessed colony formation by visual inspection in presence of 125 microM N-((4-((adamantylamino)methyl)-1H-1,2,3-triazol-5-yl)methyl)-4-iodobenzenesulfonamide incubated for 20 hrs by two-fold dilution method.
Conditions: not given
The procedure, abridged: as §3
For `C[C@@H](O)[C@H]1C(=O)N2C(C(=O)O)=C(S[C@@H]3CN[C@H](C(=O)N(C)C)C3)[C@H](C)[C@H]12`, the MIC turned out to be 32 µg/mL.

In a further test the target is Beta-lactamase VIM-2 (Pseudomonas aeruginosa) (UniProt Q9K2N0). In words: Synergistic Inhibition of beta lactamase VIM-2 in Pseudomonas aeruginosa K34-7 assessed colony formation by visual inspection in presence of 125 microM N-((4-((adamantylamino)methyl)-1H-1,2,3-triazol-5-yl)methyl)-4-iodobenzenesulfonamide incubated for 20 hrs by two-fold dilution method.
Conditions: not given
The procedure, abridged: as §3
As for `C[C@@H](O)[C@H]1C(=O)N2C(C(=O)O)=C(S[C@@H]3CN[C@H](C(=O)N(C)C)C3)[C@H](C)[C@H]12`, the MIC turned out to be 16 µg/mL.

The target in a further test is Metallo-beta-lactamase type 2 (Klebsiella pneumoniae) (UniProt C7C422). In words: Synergistic Inhibition of beta lactamase NDM1 in Klebsiella pneumoniae K66-45 assessed colony formation by visual inspection in presence of 50 microM (5-((4-iodophenylsulfonamido)methyl)-1H-1,2,3-triazol-4-yl)methyl acetate incubated for 20 hrs by two-fold dilution method.
Conditions: not given
The essentials: as §3
For the compound `C[C@@H](O)[C@H]1C(=O)N2C(C(=O)O)=C(S[C@@H]3CN[C@H](C(=O)N(C)C)C3)[C@H](C)[C@H]12`, the MIC came out at 64 µg/mL.

In the next test the test system is Escherichia coli. In words: Synergistic Inhibition of beta lactamase VIM-29 in Escherichia coli 50639799 assessed colony formation by visual inspection in presence of 50 microM (5-((4-iodophenylsulfonamido)methyl)-1H-1,2,3-triazol-4-yl)methyl acetate incubated for 20 hrs by two-fold dilution method.
Conditions: not given
The essentials: as §3
As for `C[C@@H](O)[C@H]1C(=O)N2C(C(=O)O)=C(S[C@@H]3CN[C@H](C(=O)N(C)C)C3)[C@H](C)[C@H]12`, the MIC turned out to be 1 µg/mL.

The record behind these values is ChEMBL document CHEMBL4725280, “Structural studies of triazole inhibitors with promising inhibitor effects against antibiotic resistance metallo-β-lactamases” (Bioorg Med Chem, 2020).
